From ChEMBL document CHEMBL4680114, “Optimization of Potent and Selective Ataxia Telangiectasia-Mutated Inhibitors Suitable for a Proof-of-Concept Study in Huntington's Disease Models” (J Med Chem, 2019) come the findings set out here.

Converted amounts (≈) assume the structure as drawn.

This data set in a line: Kinetic solubility in pH 7.4 PBS buffer by LC-UV assay. As to conditions: read-out: Kinetic_solubility. It counts as physicochemical. In a few lines: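 Compound from a 10 mM DMSO stock diluted to a nominal 200 µM in 0.1 M potassium phosphate/0.8% NaCl pH 7.4 (2% DMSO final), n=2. Shaken 2 h at room temperature, then filtered. Filtrate quantified by LC-UV against 200 µM and 10 µM DMSO standards, with MS peak confirmation.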
As to `CO[C@@H](C)COc1ccc2c(c1)Cc1cccc(-c3cc(=O)cc(N4CCOCC4)o3)c1S2`, the solubility kinetic came out at 14 µg/mL (≈ 30.1 µM).
The value for `C[C@@H]1CN(CCOc2ccc3c(c2)Cc2cccc(-c4cc(=O)cc(N5CCOCC5)o4)c2S3)C[C@H](C)O1` was 42.5 µg/mL (≈ 79.5 µM); that for `CC(=O)Nc1ccc2c(c1)Cc1cccc(-c3cc(=O)cc(N4CCOCC4)o3)c1S2` was 34 µg/mL (≈ 78.2 µM); that for `COc1ccc2c(c1)C(C)(C)c1cccc(-c3cc(=O)cc(N4CCOCC4)o3)c1S2` was 5 µg/mL (≈ 11.5 µM).
The value for `C[C@@H](CN1CCOCC1)Oc1ccc2c(c1)Cc1cccc(-c3cc(=O)cc(N4CCOCC4)o3)c1S2` was 56 µg/mL (≈ 108 µM); that for `C[C@@H](COc1ccc2c(c1)Cc1cccc(-c3cc(=O)cc(N4CCOCC4)o3)c1S2)N1CCOCC1` was 9 µg/mL (≈ 17.3 µM); that for `CN1CCN(CCOc2ccc3c(c2)Cc2cccc(-c4cc(=O)cc(N5CCOCC5)o4)c2S3)CC1` was 92 µg/mL (≈ 177 µM).
As for `CN1CC[C@@H](Oc2ccc3c(c2)Cc2cccc(-c4cc(=O)cc(N5CCOCC5)o4)c2S3)C1`, the solubility kinetic is 84 µg/mL (≈ 176 µM).
On to `O=c1cc(-c2cccc3c2Sc2ccc(OC4CCOCC4)cc2C3)oc(N2CCOCC2)c1`, for which the solubility kinetic turned out to be 10 µg/mL (≈ 20.9 µM).
To `O=c1cc(-c2cccc3c2Sc2ccc(OCCN4CCC(F)(F)CC4)cc2C3)oc(N2CCOCC2)c1` belongs 3 µg/mL (≈ 5.55 µM); to `C[C@@H]1CN(C[C@H](C)Oc2ccc3c(c2)Cc2cccc(-c4cc(=O)cc(N5CCOCC5)o4)c2S3)C[C@H](C)O1`, 27 µg/mL (≈ 49.2 µM).
In the case of `O=c1cc(-c2cccc3c2Sc2ccc(OCCN4CCC(F)(F)C4)cc2C3)oc(N2CCOCC2)c1`, the solubility kinetic stood at 3 µg/mL (≈ 5.7 µM).
Regarding `O=C(CN1CCCC1)Nc1ccc2c(c1)Cc1cccc(-c3cc(=O)cc(N4CCOCC4)o3)c1S2`, the solubility kinetic amounted to 81 µg/mL (≈ 161 µM).
The value for `C[C@H](O)COc1ccc2c(c1)Cc1cccc(-c3cc(=O)cc(N4CCOCC4)o3)c1S2` was 30 µg/mL (≈ 66.4 µM); that for `O=C(Nc1ccc2c(c1)Cc1cccc(-c3cc(=O)cc(N4CCOCC4)o3)c1S2)C1CC1` was 5 µg/mL (≈ 10.9 µM).
The value for `C[C@@H](CN1C[C@H]2C[C@@H]1CO2)Oc1ccc2c(c1)Cc1cccc(-c3cc(=O)cc(N4CCOCC4)o3)c1S2` was 89 µg/mL (≈ 167 µM).
To `C[C@H](COc1ccc2c(c1)Cc1cccc(-c3cc(=O)cc(N4CCOCC4)o3)c1S2)N1CCOCC1` belongs 13 µg/mL (≈ 25 µM).
With `C[C@@H](CN1CCCC12COC2)Oc1ccc2c(c1)Cc1cccc(-c3cc(=O)cc(N4CCOCC4)o3)c1S2`, the solubility kinetic was found to be 21 µg/mL (≈ 38.4 µM).
The value for `CC1(CNc2ccc3c(c2)Cc2cccc(-c4cc(=O)cc(N5CCOCC5)o4)c2S3)COC1` was 14 µg/mL (≈ 29.4 µM); that for `O=c1cc(-c2cccc3c2Sc2ccc(OCCN4CC(F)C4)cc2C3)oc(N2CCOCC2)c1` was 46 µg/mL (≈ 93 µM); that for `CC(=O)N(C)c1ccc2c(c1)Cc1cccc(-c3cc(=O)cc(N4CCOCC4)o3)c1S2` was 77 µg/mL (≈ 172 µM).
Take `COC[C@@H]1c2cc(OC)ccc2Sc2c(-c3cc(=O)cc(N4CCOCC4)o3)cccc21`: the solubility kinetic stood at 64 µg/mL (≈ 142 µM).
To `CCN1CC(Oc2ccc3c(c2)Cc2cccc(-c4cc(=O)cc(N5CCOCC5)o4)c2S3)C1` belongs 89 µg/mL (≈ 187 µM); to `O=c1cc(-c2cccc3c2Sc2ccc(OCCN4CCCC45CCOC5)cc2C3)oc(N2CCOCC2)c1` (centres undefined), 47 µg/mL (≈ 86 µM); to `C[C@@H](CN1CCOCC12COC2)Oc1ccc2c(c1)Cc1cccc(-c3cc(=O)cc(N4CCOCC4)o3)c1S2`, 29 µg/mL (≈ 51.5 µM).
The value for `C[C@@H]1CN([C@H](C)COc2ccc3c(c2)Cc2cccc(-c4cc(=O)cc(N5CCOCC5)o4)c2S3)C[C@H](C)O1` was 24 µg/mL (≈ 43.7 µM); that for `O=c1cc(-c2cccc3c2Sc2ccc(OC4CN(CC(F)F)C4)cc2C3)oc(N2CCOCC2)c1` was 12 µg/mL (≈ 23.4 µM).
The value for `C[C@H](CN1CCOCC1)Oc1ccc2c(c1)Cc1cccc(-c3cc(=O)cc(N4CCOCC4)o3)c1S2` was 49 µg/mL (≈ 94.1 µM); that for `O=c1cc(-c2cccc3c2Sc2ccc(OCCN4C[C@H]5C[C@@H]4CO5)cc2C3)oc(N2CCOCC2)c1` (relative stereo) was 82 µg/mL (≈ 158 µM).
